Laboratory results taken from paper PMC7917164 (Bioorganic & medicinal chemistry, 2020).
Marks after values point to notes of the source that are not given here.

Columns and labels:
[1] = Pharmacokinetic evaluation after single iv and po administration; format: in vivo, male CD-1 mice; conditions: for Clearance as share of mouse hepatic blood flow: male CD-1 mice, hepatic blood flow ~90 mL/min/kg; for Fraction of oral dose absorbed / Share of absorbed dose metabolized during the first-pass: mice, po; for Fraction of oral dose absorbed: accounting for first-pass effects; for Share of absorbed dose metabolized during the first-pass: assuming hepatic elimination
[2] = test system: Notch processing by γ-secretase; test: Notch processing in H4-APP751 cells transfected with the NΔE construct; format: cell-based, human; conditions: 24hrs, 22d 10 μM and 1 μM, DAPT 300 nM and 100 nM
Procedure, shortened: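 H4 human neuroglioma cells stably overexpressing human APP751 were transfected with an […] Myc-tagged NΔE Notch construct. They were then treated with the test compound, a reference γ-secretase inhibitor or vehicle for 24 h and harvested 48 h post-transfection. Western blots were probed with anti-Myc antibody to detect NΔE and NICD, with β-actin as loading control.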

[3] = test system: Aβ38, Aβ40, Aβ42 and total Aβ peptide levels in SHSY5Y-APP cells; test: Meso Scale multiplex assay of Aβ peptides in SHSY5Y-APP cells; format: cell-based, human; conditions: concentration response
Procedure, shortened: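 Human SH-SY5Y neuroblastoma cells stably overexpressing wild-type human APP751 were exposed to the test compound at a range of concentrations. Aβ38, Aβ40, Aβ42 and total Aβ in the samples were measured by Meso Scale Sector 6000 multiplex assay. Plates were read on an MSD SECTOR Imager after read buffer was added, and peptide concentrations were back-fitted from their respective standard curves.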

[4] = Kinetic aqueous solubility by UV/Vis absorbance in PBS buffer; format: physicochemical; conditions: pH 7.4, PBS buffer
[5] = test system: plasma Aβ38, Aβ40 and Aβ42 levels; test: Pharmacodynamic study using J20 mice; format: in vivo, female J20 mice; conditions: daily oral, 3-day treatment; for Effect on plasma Aβ42 and Aβ40: 25, 50 and 100 mg/kg; for Effect on Aβ38 levels: plasma
Procedure, shortened: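 Female J20 transgenic mice (5–6 months old, n=5/dose) received the test compound or vehicle (5% NMP/95% PEG300) by oral gavage once daily for three days. Animals were killed 4 h after the day-3 dose, and plasma and brain were collected. Aβ38, Aβ40 and Aβ42 were quantified with Meso Scale multiplex kits, and data were analysed as mean ± SEM with ANOVA.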

[6] = test system: Aβ42 levels (γ-secretase modulation) in SHSY5Y-APP cells; test: Cell-based ELISA assay for measuring extracellular Aβ42 levels; design: species or system human
[7] = test system: plasma and brain Aβ38, Aβ40 and Aβ42 levels; test: Pharmacodynamic study using Tg2576 mice; format: in vivo, female Tg2576 mice; conditions: 50 mg/kg, oral daily, 14 days
Procedure, shortened: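 Dosing was by oral gavage in female Tg2576 mice (5–6 months old, n=12/dose), given the test compound or vehicle (5% NMP/95% PEG300) daily for 14 consecutive days. Mice were killed 4 h after the final dose on day 14, and plasma and brain were harvested. Aβ38, Aβ40 and Aβ42 were measured by Meso Scale multiplex assay, and results were expressed as mean ± SEM with ANOVA.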

[8] = male, CD-1, mouse, plasma, iv, 1 mg/kg

Structure (SMILES): CCn1nc2c(c1Nc1nc(-c3ccc(-n4cnc(C)c4)c(OC)n3)cs1)CCCC2 [Compound 22d, N-(2-ethyl-4,5,6,7-tetrahydro-2H-indazol-3-yl)-4-(6-methoxy-5-(4-methyl-1H-imidazol-1-yl)pyridin-2-yl)thiazol-2-amine]
- Clearance as share of mouse hepatic blood flow ([1]; iv): approximately 40%
- Fraction of oral dose absorbed [1]: ~90%
- Share of absorbed dose metabolized during the first-pass [1]: approximately 40%
- Notch processing (NΔE to NICD) [2]: did not inhibit
- Aβ38 levels [3]: potentiated
- Aβ40 levels [3]: suppressed
- Aβ42 levels [3]: suppressed
- total levels of Aβ [3]: no change
- Kin. Aq. Sol. [4]: 4.5* μM

Structure (SMILES): COc1nc(-c2csc(Nc3c4c(nn3CCF)CCCC4)n2)ccc1-n1cnc(C)c1 [Compound 46, N-(2-(2-fluoroethyl)-4,5,6,7-tetrahydro-2H-indazol-3-yl)-4-(6-methoxy-5-(4-methyl-1H-imidazol-1-yl)pyridin-2-yl)thiazol-2-amine]
- clearance at 24 h [1, 8]: 57.8 mL/min/kg
- Fraction of oral dose absorbed [1]: nearly complete
- Share of absorbed dose metabolized during the first-pass [1]: approximately 60%
- Effect on plasma Aβ42 and Aβ40 [5]: plateau between 50 and 100 mg/kg
- Effect on Aβ38 levels [5]: reduced
- Parent Aβ42 IC50 [6]: 110 nM

Structure (SMILES): CCn1nc(C2(C)CC2)cc1Nc1nc(-c2ccc(-n3cnc(C)c3)c(OC)n2)cs1 [Compound 59, N-(1-ethyl-3-(1-methylcyclopropyl)-1H-pyrazol-5-yl)-4-(6-methoxy-5-(4-methyl-1H-imidazol-1-yl)pyridin-2-yl)thiazol-2-amine]
- Clearance as share of mouse hepatic blood flow ([1]; iv): approximately 13%
- clearance at 24 h [1, 8]: 12.1 mL/min/kg

Structure (SMILES): CCn1nc(C(F)(F)F)cc1Nc1nc(-c2ccc(-n3cnc(C)c3)c(OC)n2)cs1 [Compound 60, N-(1-ethyl-3-(trifluoromethyl)-1H-pyrazol-5-yl)-4-(6-methoxy-5-(4-methyl-1H-imidazol-1-yl)pyridin-2-yl)thiazol-2-amine]
- clearance at 24 h [1, 8]: 26.8 mL/min/kg
- Fraction of oral dose absorbed [1]: greater than 80%
- Parent Aβ42 IC50 [6]: 98 nM

Structure (SMILES): COc1nc(-c2csc(Nc3c4c(nn3C)CCC4)n2)ccc1-n1cnc(C)c1 [Compound 63, 4-(6-methoxy-5-(4-methyl-1H-imidazol-1-yl)pyridin-2-yl)-N-(2-methyl-2,4,5,6-tetrahydrocyclopenta[c]pyrazol-3-yl)thiazol-2-amine]
- Clearance as share of mouse hepatic blood flow ([1]; iv): ~24%
- clearance at 24 h [1, 8]: 21.8 mL/min/kg
- Fraction of oral dose absorbed [1]: greater than 80%
- Parent Aβ42 IC50 [6]: >1000 nM

Structure (SMILES): CCn1nc2c(c1Nc1nc(-c3ccc(-n4cnc(C)c4)c(OC)n3)cs1)CCC2 [Compound 64, N-(2-ethyl-2,4,5,6-tetrahydrocyclopenta[c]pyrazol-3-yl)-4-(6-methoxy-5-(4-methyl-1H-imidazol-1-yl)pyridin-2-yl)thiazol-2-amine]
- clearance at 24 h [1, 8]: 43.5 mL/min/kg
- half-life [1, 8]: 42 min
- Fraction of oral dose absorbed [1]: greater than 80%
- Effect on plasma Aβ42 and Aβ40 [5]: dose-dependent reduction
- Effect on Aβ38 levels [5]: reduced
- Parent Aβ42 IC50 [6]: 41 nM
- Effect on plasma Aβ38 levels [7]: potentiating
- Effect on plasma Aβ42 and Aβ40 levels [7]: decreased

Structure (SMILES): COc1nc(-c2csc(Nc3c4c(nn3C3CCC3)CCC4)n2)ccc1-n1cnc(C)c1 [Compound 67, N-(2-cyclobutyl-2,4,5,6-tetrahydrocyclopenta[c]pyrazol-3-yl)-4-(6-methoxy-5-(4-methyl-1H-imidazol-1-yl)pyridin-2-yl)thiazol-2-amine]
- Parent Aβ42 IC50 [6]: 92 nM

Structure (SMILES): COc1nc(-c2csc(Nc3c4c(nn3CC(F)(F)F)CCC4)n2)ccc1-n1cnc(C)c1 [Compound 69, 4-(6-methoxy-5-(4-methyl-1H-imidazol-1-yl)pyridin-2-yl)-N-(2-(2,2,2-trifluoroethyl)-2,4,5,6-tetrahydrocyclopenta[c]pyrazol-3-yl)thiazol-2-amine]
- Parent Aβ42 IC50 [6]: 94 nM

Structure (SMILES): COc1nc(-c2csc(Nc3c4c(nn3CCO)CCC4)n2)ccc1-n1cnc(C)c1 [Compound 70, 2-(3-((4-(6-methoxy-5-(4-methyl-1H-imidazol-1-yl)pyridin-2-yl)thiazol-2-yl)amino)-5,6-dihydrocyclopenta[c]pyrazol-2(4H)-yl)ethanol]
- Parent Aβ42 IC50 [6]: >1000 nM

Structure (SMILES): CCn1nc2c(c1Nc1nc(-c3ccc(-n4cnc(C)c4)c(OC)n3)cs1)CCC2(C)C [Compound 71, N-(2-ethyl-6,6-dimethyl-2,4,5,6-tetrahydrocyclopenta[c]pyrazol-3-yl)-4-(6-methoxy-5-(4-methyl-1H-imidazol-1-yl)pyridin-2-yl)thiazol-2-amine]
- Parent Aβ42 IC50 [6]: 62 nM

Structure (SMILES): CCn1nc2c(c1Nc1nc(-c3ccc(-n4cnc(C)c4)c(OC)n3)cs1)CCCCC2 [Compound 73, N-(2-ethyl-2,4,5,6,7,8-hexahydrocyclohepta[c]pyrazol-3-yl)-4-(6-methoxy-5-(4-methyl-1H-imidazol-1-yl)pyridin-2-yl)thiazol-2-amine]
- Parent Aβ42 IC50 [6]: 114 nM

Structure (SMILES): CCn1nccc1Nc1nc(-c2ccc(-n3cnc(C)c3)c(OC)n2)cs1 [Compound 74, N-(1-ethyl-1H-pyrazol-5-yl)-4-(6-methoxy-5-(4-methyl-1H-imidazol-1-yl)pyridin-2-yl)thiazol-2-amine]
- Parent Aβ42 IC50 [6]: >1000 nM

Structure (SMILES): C[C@H](NC(=O)Cc1cc(F)cc(F)c1)C(=O)N[C@H](C(=O)OC(C)(C)C)c1ccccc1 [DAPT, reference compound]
- Notch processing (NΔE to NICD) [2]: significantly inhibits
